Experimental data collected from several papers.

SMILES	cell line	assay	setting	endpoint	result
c1cncc(-c2nc3ccccc3[nH]2)c1	human Rhabdomyosarcoma cell	cell growth or viability, MTT	48 h	IC50	87.7 µM
C/C(=N\O)c1ccc(-c2ccc(F)cc2)c(Cl)c1O	NCI-H1299	cell growth or viability, MTT	30 µM, 48 h	viability	69%
O=C(/C=C(O)/C=C/c1cccnc1)/C=C/c1c[nH]c2ccccc12	CHO-K1	cell growth or viability, MTT	72 h	IC50	9.2 µM
Cc1cc(Nc2ccc(C(=O)N/N=C/c3ccc[nH]3)cc2)c2cccc(O)c2n1	SMMC-7721	cell growth or viability, MTT	20 µM	inhibition	16.1%
O=C(Cn1ccnc1[N+](=O)[O-])NCc1ccccc1	Vero	cell growth or viability	72 h	CC50	> 10 µM
Cc1cc(=O)n(C)c2cc(N3C(=O)CC[C@H](NS(=O)(=O)CC(C)C)[C@H]3c3ccc(Cl)cc3)ccc12	HL-60	cell growth or viability	7 days	EC50	5030 nM
COc1cc(Nc2nccc(-c3cnn4nc(OC)ccc34)n2)cc(C(F)(F)F)c1	OV56	cell growth or viability, ATP luminescence	–	IC50	1.4 µM
N#C[Se]CC1Cc2ccc(Oc3ccccc3)cc2O1 (racemic)	Vero	cell growth or viability	72 h	CC50	> 20 µM
Clc1ccc(-c2nc3ccccc3[nH]2)c(Cl)c1	human Rhabdomyosarcoma cell	cell growth or viability, MTT	48 h	IC50	35 µM
CC(C)C[C@H](NC(=O)[C@H](Cc1ccccc1)NC(=O)c1cnccn1)B(O)O	COR-L279	cell growth or viability, ATP luminescence	–	IC50	0.0076 µM
CN(C)c1ccc(-c2nc3ccccc3[nH]2)cc1	human Rhabdomyosarcoma cell	cell growth or viability, MTT	48 h	IC50	50.5 µM
COc1cc(/C=C/C(=O)/C=C(O)/C=C/c2cccc3cnccc23)ccc1O	CHO-K1	cell growth or viability, MTT	72 h	IC50	7.6 µM
N[C@@H]1CCCN(c2c(/C=C3\SC(=O)NC3=O)cccc2-c2ccccc2)C1	U-266	cell growth or viability, thymidine uptake	–	GI50	4.27 µM
Cc1cc(Nc2ccc(C(=O)N/N=C/c3ccc(C)s3)cc2)c2cccc(O)c2n1	SMMC-7721	cell growth or viability, MTT	20 µM	inhibition	25.1%
Cc1cc(Nc2ncc(Cl)c(Nc3ccccc3S(=O)(=O)C(C)C)n2)c(OC(C)C)cc1C1CCNCC1	NCI-H3122	cell growth or viability, MTT	0.08 µg/mL, 72 h	inhibition	64.2%
N#C[Se]CCOc1ccccc1Oc1ccccc1	Vero	cell growth or viability	72 h	CC50	> 20 µM
O=C1CCC(N2C(=O)c3ccc(NS(=O)(=O)c4ccccc4OC(F)(F)F)cc3C2=O)C(=O)N1 (stereo not shown)	MHHCALL4	cell growth or viability, ATP luminescence	–	EC50	0.0425 nM
CC(=O)c1c(C)c2cnc(Nc3ccc(N4CCNCC4)cn3)nc2n(C2CCCC2)c1=O	HCC70	cell growth or viability, resazurin	–	GI50	> 5 µM
Cc1cc(Nc2ccc(C(=O)N/N=C/c3ccc(N(C)C)cc3)cc2)c2cccc(O)c2n1	SMMC-7721	cell growth or viability, MTT	20 µM	inhibition	33.6%
COc1cc(/C=C/c2cc(/C=C/c3cccnc3)[nH]n2)ccc1O	CHO-K1	cell growth or viability, SRB	72 h	IC50	13.6 µM
Cc1cc(Nc2ccc(C(=O)N/N=C/c3cccs3)cc2)c2cccc(O)c2n1	SMMC-7721	cell growth or viability, MTT	20 µM	inhibition	40.7%
C/C(=N\O)c1ccc(-c2ccc(O)c(Cl)c2)c(Cl)c1O	NCI-H1299	cell growth or viability, MTT	30 µM, 48 h	viability	80%

SMILES	cell line	assay	setting	endpoint	result
Fc1cccc(Cl)c1-c1nc2ccccc2[nH]1	human Rhabdomyosarcoma cell	cell growth or viability, MTT	48 h	IC50	> 100 µM
C/C(=N\O)c1ccc(-c2ccc(C#N)cc2)c(Cl)c1O	NCI-H1299	cell growth or viability, MTT	30 µM, 48 h	viability	75%
COc1ccc(-c2ccc(-c3ccc(C(=N)N)nc3)s2)cc1	M14	cell growth or viability, SRB	–	GI50	1.8 µM
COc1ccc(-c2ccc(/C(C)=N/O)c(O)c2Cl)cc1	NCI-H1299	cell growth or viability, MTT	30 µM, 48 h	viability	73%
Cc1cc(Nc2ccc(C(=O)N/N=C/c3cc4ccccc4[nH]3)cc2)c2cccc(O)c2n1	SMMC-7721	cell growth or viability, MTT	20 µM	inhibition	54.3%
Clc1ccc(-c2nc3ccccc3[nH]2)cc1	human Rhabdomyosarcoma cell	cell growth or viability, MTT	48 h	IC50	> 100 µM
C=C(F)C(=O)N1CCN(c2nc(OC[C@@H]3CCCN3C)nc3c2CCN(c2cccc4cccc(Cl)c24)C3)C[C@@H]1CC#N	NCI-H1437	cell growth or viability, ATP luminescence	5 days	GI50	2.22 µM
Cc1cc2c(cc1N1C(=O)c3cccc4c(CCCO)ccc(c34)C1=O)n(C)c(=O)n2C (racemic)	CHL-1	cell growth or viability, resazurin	–	GI50	7.4 µM
Cc1cc(Nc2ccc(C(=O)N/N=C/c3cccc(Oc4ccccc4)c3)cc2)c2cccc(O)c2n1	SMMC-7721	cell growth or viability, MTT	20 µM	inhibition	37.6%
O=C(/C=C(O)/C=C/c1ccc[nH]1)/C=C/c1c[nH]c2ccccc12	CHO-K1	cell growth or viability, SRB	72 h	IC50	9.64 µM
CS(=O)(=O)CCNCc1ccc(-c2ccc3ncnc(Nc4ccc(OCc5cccc(F)c5)c(Cl)c4)c3c2)o1	NCI-H1299	cell growth or viability, MTT	72 h	EC50	41000 nM
Clc1ccc(Cn2c(-c3ccc(Cl)cc3)nc3ccccc32)cc1	human Rhabdomyosarcoma cell	cell growth or viability, MTT	–	IC50	9.67 µM
COc1cc(/C=C/C(=O)/C=C(O)/C=C/c2ccnc3ccccc23)ccc1O	CHO-K1	cell growth or viability, SRB	72 h	IC50	19.3 µM
C[C@@H](Oc1cc(-c2cnn(C3CCNCC3)c2)cnc1N)c1c(Cl)ccc(F)c1Cl	NCI-H3122	cell growth or viability, MTT	0.2 µg/mL, 72 h	inhibition	52.9%
CC(=O)c1cccc(N=Nc2c(C(=O)O)cc(O)c(O)c2O)c1	RAW264.7	TNF-α release, inhibitor, ELISA	10 µM, LPS-stimulated	inhibition	48%
Cc1cc(Nc2ccc(C(=O)N/N=C/c3nc4ccccc4[nH]3)cc2)c2cccc(O)c2n1	SMMC-7721	cell growth or viability, MTT	20 µM	inhibition	28.3%
Cc1ccc2nc(-c3ccc4c(c3)OCO4)[nH]c2c1	human Rhabdomyosarcoma cell	cell growth or viability, MTT	48 h	IC50	> 100 µM
C/C(=N\O)c1ccc(-c2cccc(OC(F)(F)F)c2)c(Cl)c1O	NCI-H1299	cell growth or viability, MTT	30 µM, 48 h	viability	83%
C=CC(=O)N1CCN(c2nc(=O)n(-c3c(C)ccnc3C(C)C)c3nc(-c4c(O)cccc4F)c(F)cc23)[C@@H](C)C1	NCI-H1437	cell growth or viability, ATP luminescence	5 days	GI50	> 10 µM
Cc1ccc(NC(=O)NCc2ccc3c(c2)CN(C2CCC(=O)NC2=O)C3=O)cc1Cl (stereo not shown)	MHHCALL4	cell growth or viability, ATP luminescence	–	EC50	0.0019 nM
Cc1ccc2nc(-c3cc(Br)ccc3O)[nH]c2c1	human Rhabdomyosarcoma cell	cell growth or viability, MTT	48 h	IC50	10.4 µM
